A selection: hits, their analogues and other compounds. The true share with any hit is near 2.2%.
NF-kB expr up: activators of NF-kB expression in neurons, primary screen, cell-based, HTS | human neuronal cells, NF-kB reporter expression; hits give high values | fold change at 12.5 µM | hit rate 1.6% among 190,000 | AID 1239, 2008; in the data active means fold change above about 3.3
C8 TRAIL sens: viability loss with TRAIL in NB7+C8 cells, primary screen, TRAIL sensitizer project, cell-based, ATPlite luminescence; inhibition (viability loss, TRAIL sensitization), % at 10 µM; hit rate 1% among 360,000;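 active means compounds causing at least 50% loss of cell viability in the single-dose screen, relative to plate controls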
PPC-1+TRAIL kill: compounds killing PPC-1 cancer cells with TRAIL present, primary screen, TRAIL potentiator project, ATPLite luminescence, uHTS. PPC-1 cells + TRAIL, ATPLite viability luminescence. AID 1443, 2008. hit rate 0.41% among 220,000. cell killing (% activity), % at 4 µM or 5 µM;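 active means cell killing above 50% in the first pass at 4 µM, then a duplicate retest at 5 µM averaging 50% or more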;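 further: plate controls were cells with TRAIL plus DMSO for no effect and medium-only wells lacking cells for full effect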
FLuc inhib CS: firefly luciferase enzyme inhibitors, primary screen, artefact control for luciferase-based inhibitor screens, biochemical, luminescence, ATPLite; hit rate 1.5% among 200,000; AID 1006, 2008; 10 min; inhibition, % at 10 µM; Luciferin 4-monooxygenase (Photinus pyralis), P08659;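 active means inhibition above about 50% when tested at 10 µM, limit read from the data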
Target sequence (P08659 whole entry, looked up): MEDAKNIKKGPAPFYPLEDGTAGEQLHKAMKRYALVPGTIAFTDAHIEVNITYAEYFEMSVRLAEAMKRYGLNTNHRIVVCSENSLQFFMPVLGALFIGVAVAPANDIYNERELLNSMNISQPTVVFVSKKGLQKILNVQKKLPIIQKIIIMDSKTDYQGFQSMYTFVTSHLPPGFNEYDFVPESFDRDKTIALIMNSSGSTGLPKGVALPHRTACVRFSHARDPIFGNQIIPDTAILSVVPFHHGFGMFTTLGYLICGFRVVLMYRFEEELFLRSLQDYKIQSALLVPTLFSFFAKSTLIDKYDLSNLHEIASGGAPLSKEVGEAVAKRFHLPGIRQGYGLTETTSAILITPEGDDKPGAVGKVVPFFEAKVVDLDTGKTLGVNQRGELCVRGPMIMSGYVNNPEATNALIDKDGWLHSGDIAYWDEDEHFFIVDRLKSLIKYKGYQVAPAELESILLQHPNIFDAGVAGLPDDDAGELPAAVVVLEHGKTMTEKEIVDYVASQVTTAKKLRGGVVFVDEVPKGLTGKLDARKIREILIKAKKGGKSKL
FLuc stim CS: FLuc activators, initial screening, artefact control for FLuc-dependent activation tests, biochemical, ATPlite luminescence; 200,000 tested, under 10 active; Luciferin 4-monooxygenase (Photinus pyralis), P08659; ATPlite luciferase biochemical, 10 min; 0 = ATP-free wells, 1 = DMSO control; activation factor at 10 µM;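 active means luciferase activation factor, scaled between plate controls, of at least 2 with compound at 10 µM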
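Assay system: Luciferase/luciferin reagent mix; Medium: PBS as buffer for the ATP substrate; Dosing: test compounds dosed from 2 mM stocks in 100% DMSO; Times: 10 min, room temperature; Signal: luminescence from luciferase reaction; Read-out: luciferase activation; Controls: No-ATP low control, compound-free enzyme-plus-ATP high control.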
APP 5'UTR act: activators of APP 5'UTR luciferase reporter, primary screen, SH-SY5Y cells; hit rate 1% among 190,000; SH-SY5Y APP 5'UTR luciferase reporter, luminescence; zero percent = DMSO vehicle wells; activation, % at 2 µM;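 active means activation above a set limit, based on mean plus 3 SD of controls, cut at about 140% in these data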
PPC1 cytotox: cytotoxicity in PPC-1 cells, confirmation, cytotoxicity control for TRAIL apoptosis potentiator project, cell-based, ATP content luminescence; shares compounds with PPC-1+TRAIL kill; PPC-1 viability, ATPlite luminescence, overnight; cytotoxicity, % at 5 µM; hit rate 50% among 1,200;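 active means reconfirmed compounds whose average cytotoxicity reaches 50% or more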;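 further: 0% = DMSO-treated cells and 100% = wells holding medium but no cells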
An asterisk follows results filed as active; nt = no result given.

SMILES	NF-kB expr up	C8 TRAIL sens	PPC-1+TRAIL kill	FLuc inhib CS	FLuc stim CS	APP 5'UTR act	PPC1 cytotox
COc1cc(C2Nc3ccccc3C(=O)N2c2ccccc2OC)ccc1O (stereo unspecified)	0.97	3	14	-2	1	20	nt
Cc1noc(C)c1S(=O)(=O)Nc1ccccc1N1CCOCC1	nt	-3	2	nt	nt	nt	nt
O=c1ccc2ccc(OCCOc3cccc(Cl)c3)cc2o1	nt	-16	nt	nt	nt	nt	nt
COCCNc1ncnc2c1ncn2[C@H]1CN(Cc2ccccc2)C[C@@H](CO)O1	nt	-16	nt	nt	nt	nt	nt
CC(=O)c1c(C)[nH]c(C(=O)Nc2nc(C)cs2)c1C	1.1	73*	66*	90*	0.1	116	65*
CCCOc1ccc(/C=c2\sc3nc(-c4ccco4)nn3c2=O)cc1OCC	1.1	5	4	0	1	1	nt
O=C(Nc1nnc(SCC(=O)N2CCOCC2)s1)c1ccccc1Cl	1.4	69*	58*	85*	0.2	nt	56*
COc1ccc(Nc2nc(N)nc(CN3CCOCC3)n2)cc1	1.3	5	23	1	1	3	nt
Cc1ccc(NC(=O)CC(NC(=O)c2ccccc2Cl)c2ccccc2)nc1 (stereo unspecified)	nt	13	nt	nt	nt	nt	nt
Cc1[nH]n(-c2ccccc2)c(=O)c1/C=N/Nc1nncc(-c2ccccc2)n1	0.95	58*	63*	85*	0.1	-82	58*
O=C(CCCCn1c(=O)c2ccccc2n(Cc2ccc(F)cc2)c1=O)NCc1ccco1	1	15	-4	-4	1	1	2
O=C(/C=C\Nc1ccccc1Br)c1ccc2c(c1)OCO2	6*	91*	93*	97*	0	148*	94*
COc1cccc(N2CCN(c3ncnc4c3[nH]c3ccc(F)cc34)CC2C)c1 (stereo unspecified)	0.11	95*	63*	-8	1.1	-27	63*
COc1cccc(-c2noc(CCC(=O)NC3CCCCC3)n2)c1	0.84	21	-1	-4	1	-13	5
CSc1ccc(/C=C/C(=O)c2ccc(NC(=O)C(C)C)cc2)cc1	1.1	-21	16	1	1	7	nt
COc1cc(C(=O)O/N=C(\N)c2ccccn2)cc(OC)c1OC	nt	-15	-1	nt	nt	nt	nt
Cc1cnc(NC(=O)c2sc3ccccc3c2Cl)s1	4.6*	82*	70*	93*	0.1	107	68*
C#CC(=O)N(c1cc(OC)ccc1OC)C(C(=O)NC1CCCC1)c1cccs1 (stereo unspecified)	0.17	91*	98*	-6	1.1	-11	98*
N/C(=N\OC(=O)Oc1ccccc1)c1cccc([N+](=O)[O-])c1	1.2	-8	29	4	1	-10	nt
Cc1cccc(NS(=O)(=O)c2cc(C(=O)N3CCc4ccccc4C3)ccc2Cl)c1C	0.37	3	3	-9	1.1	-9	3
CCC(=O)Nc1sccc1C(=O)OC	1.1	8	-4	0	1	3	-1
Cc1cc2c(cc1C)/C(=N/NC(=O)c1ccccn1)CCC2	nt	-23	-6	nt	nt	nt	nt
COc1ccc(/C=N/Nc2nnc(Cc3ccccc3)c(=O)[nH]2)cc1OC	nt	68*	59*	nt	nt	nt	59*
CS/C(Nc1cc(Cl)ccc1Cl)=C(/C#N)C(=O)c1ccco1	nt	76*	21	nt	nt	nt	23
Cc1ccc2nc(-c3ccc(NC(=O)COCC(=O)O)cc3)sc2c1	nt	23	32	nt	nt	nt	nt
SMILES	NF-kB expr up	C8 TRAIL sens	PPC-1+TRAIL kill	FLuc inhib CS	FLuc stim CS	APP 5'UTR act	PPC1 cytotox
COc1cc(C(O)c2nc(-c3csc4ccccc34)cs2)ccc1F (stereo unspecified)	nt	-11	nt	nt	nt	nt	nt
CCOc1ccc(C(=O)Nc2cccc(-c3ccc(N4CCOCC4)nn3)c2)cc1OCC	nt	44	nt	nt	nt	nt	nt
CN(C)c1ccc(-c2nc3ccccc3n2C)cc1	2.1	82*	88*	96*	0	97	88*
CC(=O)Nc1cccc(-c2nc3ccc(NC(C)=O)cc3s2)c1	1.8	48	38	66*	0.3	71	28
CCCCNC(=O)CCC(=O)Nc1ccc2nc(N3CCC(C)CC3)cc(C)c2c1	1.6	-7	-1	5	1	3	8
O=C(CC1Nc2ccccc2NC1=O)NCCc1ccccc1 (stereo unspecified)	1.1	-10	-1	-3	1	0	nt
Cc1csc(CN(C)C(=O)CC2C(=O)NCCN2Cc2ccc(Cl)c(F)c2)n1 (stereo unspecified)	nt	-11	nt	nt	nt	nt	nt
Cc1ccc(/C=N/Nc2nncc(-c3ccccc3)n2)o1	1.3	3	-1	9	0.9	25	nt
Cc1nnc(NC2=NCCC2)s1	1.1	15	16	-6	1.1	-8	8
CCC(=O)Nc1cc2nn(-c3ccc(OC)cc3)nc2cc1C	2.2	59*	58*	69*	0.3	162*	49
CCOC(=O)CSc1ncnc2c1cnn2-c1ccc(C)cc1	1.4	6	28	7	0.9	-1	22
O=C(O)C/C(=C\c1cccc(NC(=O)c2ccccc2Cl)c1)c1nc2ccccc2s1	nt	-4	5	nt	nt	nt	nt
Cc1ccnc(NC(=O)/C=C/c2ccccc2Cl)c1	8.7*	55*	28	76*	0.2	186*	22
CC(C)C[C@H]1COc2cccc(N3CCC[C@H]3CO)c2S(=O)(=O)N1	nt	-6	nt	nt	nt	nt	nt
CN(C)S(=O)(=O)c1ccc(C(=O)NCCOc2ccccc2)cc1	2.8	-11	-15	-8	1.1	nt	-2
Cc1cc(N)c2cc(NC(=O)/C=C/c3ccccc3Cl)ccc2n1	nt	95*	98*	nt	nt	nt	97*
COc1cc(OC)cc(OC(=O)C2CCN(C(=O)c3ccc(F)cc3)CC2)c1	nt	-1	nt	nt	nt	nt	nt
Cc1ccc(-c2cn3c(=O)cc(C)[nH]c3n2)cc1	2.9	71*	71*	88*	0.1	53	69*
Cc1cnc(NC(=O)c2cc3ccccc3o2)s1	3.3	36	51*	89*	0.1	95	54*
CCN(CC)C(=O)C1=C(C)N(Cc2ccccc2)C(=O)C(CC(=O)NCc2ccco2)C1 (stereo unspecified)	nt	-4	nt	nt	nt	nt	nt
CC(=O)c1ccc(N=Nc2ccc(N)cc2)cc1	nt	83*	54*	nt	nt	nt	55*
CCn1c(-c2ccc(N(C)C)cc2)nc2ccccc21	2.9	65*	60*	85*	0.2	96	60*

High-throughput results as filed in PubChem.
